Reference: ChEMBL document CHEMBL1155161, “Effects of the translocation status of human immunodeficiency virus type 1 reverse transcriptase on the efficiency of excision of tenofovir” (Antimicrob Agents Chemother, 2007)

Legend:
[1] = biological target: T1, Human immunodeficiency virus type 1 reverse transcriptase (Human immunodeficiency virus 1, UniProt Q72547); test: Inhibition of HIV1 reverse transcriptase by steady state nucleotide incorporation assay
Method in brief: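 Steady-state assay with activated calf thymus DNA as template in excess; rates from linear regression of [3H]dNTP incorporation over time; Km and Ki fitted to competitive inhibition equation (constant Vmax) over increasing NRTI concentrations; two-tailed t tests.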

[2] = biological target: Human immunodeficiency virus type 1 reverse transcriptase (Human immunodeficiency virus 1) (UniProt Q72547); test: Ratio of Ki to Km for HIV1 reverse transcriptase by steady state nucleotide incorporation assay
Method in brief: (§1)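 Steady-state kinetics for WT or 4Y p66/p51 RT on activated calf thymus DNA, with template in excess. Rates come from linear regression of [3H]dNTP incorporation over a time course, with increasing NRTI. Km and Ki are fitted with a competitive inhibition equation (Marquardt-Levenberg); two-tailed t-tests.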

[3] = biological target: Human immunodeficiency virus type 1 reverse transcriptase (Human immunodeficiency virus 1, UniProt Q72547, D67N/L210W/M41L/T215Y); test: Inhibition of HIV1 reverse transcriptase M41L/D67N/L210W/T215Y mutant by steady state nucleotide incorporation assay; method in brief: as §1
[4] = test system: Human immunodeficiency virus 1; test: Ratio of Ki for HIV1 reverse transcriptase M41L/D67N/L210W/T215Y mutant to Ki for wild-type reverse transcriptase; method in brief: as §1
[5] = test system: Human immunodeficiency virus type 1 reverse transcriptase (Human immunodeficiency virus 1), Q72547 [M41L,D67N,L210W,T215Y]; test: Ratio of Ki to Km for HIV1 reverse transcriptase M41L/D67N/L210W/T215Y mutant by steady state nucleotide incorporation assay; method in brief: as §1
[6] = test system: Human immunodeficiency virus 1; test: Ratio of Ki/Km for HIV1 reverse transcriptase M41L/D67N/L210W/T215Y mutant to Ki/Km for wild-type reverse transcriptase; method in brief: as §1
[7] = biological target: Human immunodeficiency virus type 1 reverse transcriptase (Human immunodeficiency virus 1) (UniProt Q72547); test: Inhibition of HIV1 reverse transcriptase assessed as dCTP level required to form 80% of binary enzyme complex formation with drug-terminated primer in posttranslocation state by site-specific foot printing assay
Method in brief: (§2)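 Site-specific footprinting uses a radiolabelled template with WT or 4Y p66/p51 RT in pH 7 cacodylate buffer with 6 mM MgCl2. The primer is chain-terminated with 10 μM analogue (20 min, 37°C), then the next nucleotide dCTP is added at varying levels for 10 min at 37°C. Complexes are treated with KOONO and resolved on urea gels. The value is the dCTP level giving 50% or 80% posttranslocated complex; ≥3 experiments.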

[8] = biological target: T1, Human immunodeficiency virus type 1 reverse transcriptase; test: Binding affinity to ternary complex of HIV1 reverse transcriptase with primer/template in presence of dCTP substrate
[9] = test system: Human immunodeficiency virus type 1 reverse transcriptase (Human immunodeficiency virus 1), Q72547 [M41L,D67N,L210W,T215Y]; test: Inhibition of HIV1 reverse transcriptase M41L/D67N/L210W/T215Y mutant assessed as dCTP level required to form 80% of binary enzyme complex formation with drug-terminated primer in posttranslocation state by site-specific foot printing assay; method in brief: as §2
[10] = biological target: Human immunodeficiency virus type 1 reverse transcriptase (Human immunodeficiency virus 1) (UniProt Q72547); test: Inhibition of HIV1 reverse transcriptase assessed as dCTP level required to form 50% of binary enzyme complex formation with drug-terminated primer in posttranslocation state by site-specific foot printing assay; method in brief: as §2
[11] = biological target: Human immunodeficiency virus type 1 reverse transcriptase (Human immunodeficiency virus 1) (UniProt Q72547); test: Ratio of Kcat to Km for HIV1 reverse transcriptase assessed as nucleotide excision activity in presence of 0.5 uM dCTP
Method in brief: (§3)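 Purified heterodimeric p66/p51 HIV-1 RT (WT or M41L/D67N/L210W/T215Y). ATP plus a dNTP mix containing the next nucleotide dCTP (0.5 or 10 μM) is then added at 37°C. Excised/rescued product is followed over time on denaturing urea gels. ATP Km and Vmax give kcat/Km; means of ≥3 experiments. Ratios are 4Y/WT or 0.5/10 μM dCTP.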

[12] = biological target: Human immunodeficiency virus type 1 reverse transcriptase (Human immunodeficiency virus 1) (UniProt Q72547); test: Ratio of Kcat to Km for HIV1 reverse transcriptase assessed as nucleotide excision activity in presence of 10 uM dCTP; method in brief: as §3
[13] = test system: Human immunodeficiency virus type 1 reverse transcriptase (Human immunodeficiency virus 1), Q72547 [M41L,D67N,L210W,T215Y]; test: Ratio of Kcat to Km for HIV1 reverse transcriptase M41L/D67N/L210W/T215Y mutant assessed as nucleotide excision activity in presence of 0.5 uM dCTP; method in brief: as §3
[14] = test system: Human immunodeficiency virus type 1 reverse transcriptase (Human immunodeficiency virus 1), Q72547 [M41L,D67N,L210W,T215Y]; test: Ratio of Kcat to Km for HIV1 reverse transcriptase M41L/D67N/L210W/T215Y mutant assessed as nucleotide excision activity in presence of 10 uM dCTP; method in brief: as §3
[15] = test system: Human immunodeficiency virus 1; test: Ratio of Kcat/Km for HIV1 reverse transcriptase M41L/D67N/L210W/T215Y mutant to Kcat/Km for wild-type reverse transcriptase assessed as nucleotide excision activity in presence of 0.5 uM dCTP; method in brief: as §3
[16] = test system: Human immunodeficiency virus 1; test: Ratio of Kcat/Km for HIV1 reverse transcriptase M41L/D67N/L210W/T215Y mutant to Kcat/Km for wild-type reverse transcriptase assessed as nucleotide excision activity in presence of 10 uM dCTP; method in brief: as §3
[17] = biological target: Human immunodeficiency virus type 1 reverse transcriptase (Human immunodeficiency virus 1) (UniProt Q72547); test: Ratio of Kcat/Km for HIV1 reverse transcriptase in presence of 0.5 uM dCTP to Kcat/Km for reverse transcriptase in presence of 10 uM dCTP by nucleotide excision activity assay; method in brief: as §3
[18] = test system: Human immunodeficiency virus type 1 reverse transcriptase (Human immunodeficiency virus 1), Q72547 [M41L,D67N,L210W,T215Y]; test: Ratio of Kcat/Km for HIV1 reverse transcriptase M41L/D67N/L210W/T215Y mutant in presence of 0.5 uM dCTP to Kcat/Km for reverse transcriptase M41L/D67N/L210W/T215Y mutant in presence of 10 uM dCTP by nucleotide excision activity assay; method in brief: as §3
[19] = test system: Human immunodeficiency virus type 1 reverse transcriptase (Human immunodeficiency virus 1), Q72547 [M41L,D67N,L210W,T215Y]; test: Inhibition of HIV1 reverse transcriptase M41L/D67N/L210W/T215Y mutant assessed as dCTP level required to form 50% of binary enzyme complex formation with drug-terminated primer in posttranslocation state by site-specific foot printing assay; method in brief: as §2
[20] = test system: C[C@H](Cn1cnc2c(N)ncnc21)OCP(=O)(O)O; test: (§4) Activity of HIV1 reverse transcriptase M41L/D67N/L210W/T215Y mutant assessed as nucleotide excision activity in presence of 0.5 uM dCTP; conditions: Human immunodeficiency virus 1; method in brief: as §3
[21] = test system: Cc1cn([C@H]2C[C@H](N=[N+]=[N-])[C@@H](COP(=O)(O)O)O2)c(=O)[nH]c1=O; test: as §4; conditions: Human immunodeficiency virus 1; method in brief: as §3
[22] = test system: [N-]=[N+]=N[C@H]1C[C@H](n2cnc3c(N)ncnc32)O[C@@H]1COP(=O)(O)O; test: as §4; conditions: Human immunodeficiency virus 1; method in brief: as §3
[23] = test system: C[C@H](Cn1cnc2c(N)ncnc21)OCP(=O)(O)O; test: (§5) Activity of HIV1 reverse transcriptase M41L/D67N/L210W/T215Y mutant assessed as nucleotide excision activity in presence of 10 uM dCTP; conditions: Human immunodeficiency virus 1; method in brief: as §3
[24] = test system: Cc1cn([C@H]2C[C@H](N=[N+]=[N-])[C@@H](COP(=O)(O)O)O2)c(=O)[nH]c1=O; test: as §5; conditions: Human immunodeficiency virus 1; method in brief: as §3
[25] = test system: [N-]=[N+]=N[C@H]1C[C@H](n2cnc3c(N)ncnc32)O[C@@H]1COP(=O)(O)O; test: as §5; conditions: Human immunodeficiency virus 1; method in brief: as §3

Row | Molecule | Ki [1] | Ratio [2] | Ki [3] | Ratio Ki [4] | Ratio [5] | Ratio [6] | Activity [7] | Kd [8] | Activity [9] | Activity [10] | Ratio [11] | Ratio [12] | Ratio [13] | Ratio [14] | Ratio [15] | Ratio [16] | Ratio [17] | Ratio [18] | Activity [19] | further results
1 | C[C@H](Cn1cnc2c(N)ncnc21)OCP(=O)(O)OP(=O)(O)O | 210 nM | 0.47 | 110 nM | 0.5 | 0.19 | 0.4 | – | – | – | – | – | – | – | – | – | – | – | – | – | –
2 | [N-]=[N+]=N[C@H]1C[C@H](n2cnc3c(N)ncnc32)O[C@@H]1COP(=O)(O)OP(=O)(O)OP(=O)(O)OP(=O)(O)O | 230 nM | 0.51 | 150 nM | 0.65 | 0.26 | 0.5 | – | – | – | – | – | – | – | – | – | – | – | – | – | –
3 | Nc1ncnc2c1ncn2[C@H]1CC[C@@H](COP(=O)(O)O)O1 | – | – | – | – | – | – | 0.2 µM | 100 nM | 0.3 µM | – | – | – | – | – | – | – | – | – | – | –
4 | Cc1cn([C@H]2C[C@H](N=[N+]=[N-])[C@@H](COP(=O)(O)OP(=O)(O)OP(=O)(O)O)O2)c(=O)[nH]c1=O | – | 0.09 | – | 1.2 | 0.09 | 1 | – | – | – | – | – | – | – | – | – | – | – | – | – | –
5 | [N-]=[N+]=N[C@H]1C[C@H](n2cnc3c(N)ncnc32)O[C@@H]1COP(=O)(O)O | – | – | – | – | – | – | 100 µM | – | > 100 µM | 10 µM | 0.49 | 0.37 | 1.6 | 1.2 | 3.3 | 3.2 | 1.3 | 1.3 | 27 µM | –
6 | Cc1cn([C@H]2C[C@H](N=[N+]=[N-])[C@@H](COP(=O)(O)O)O2)c(=O)[nH]c1=O [AZIDOTHYMIDINE MONOPHOSPHATE] | – | – | – | – | – | – | 31 µM | 24900 nM | 50 µM | 8 µM | 0.19 | 0.16 | 1.3 | 1.08 | 6.8 | 6.8 | 1.2 | 1.2 | 8 µM | –
7 | Nc1ncnc2c1ncn2[C@H]1CC[C@@H](COP(=O)(O)OP(=O)(O)OP(=O)(O)O)O1 [DDA-TRIPHOSPHATE] | 90 nM | 0.2 | 50 nM | 0.6 | 0.09 | 0.5 | – | – | – | – | – | – | – | – | – | – | – | – | – | –
8 | C[C@H](Cn1cnc2c(N)ncnc21)OCP(=O)(O)O [TENOFOVIR ANHYDROUS] | – | – | – | – | – | 0.4 | 3 µM | 3200 nM | 2 µM | 0.1 µM | 1.1 | 0.15 | 16.4 | 2.9 | 14.9 | 19.3 | 7.3 | 5.7 | 0.3 µM | –
9 | Cc1cn([C@H]2C[C@H](N=[N+]=[N-])[C@@H](CO[P@](=O)(O)O[P@](=O)(O)OP(=O)(O)O)O2)c(=O)[nH]c1=O [ZIDOVUDINE TRIPHOSPHATE] | 41 nM | – | 47 nM | – | – | – | – | – | – | – | – | – | – | – | – | – | – | – | – | –
10 | Human immunodeficiency virus type 1 reverse transcriptase (Human immunodeficiency virus 1) (from UniProt Q72547) M41L,D67N,L210W,T215Y | – | – | – | – | – | – | – | – | – | – | – | – | – | – | – | – | – | – | – | Km [20]: 590 µM; kcat [20]: 9.7 ×10⁻³ /min; Km [21]: 1400 µM; kcat [21]: 1.8 ×10⁻³ /min; Km [22]: 2000 µM; kcat [22]: 3.2 ×10⁻³ /min; Km [23]: 960 µM; kcat [23]: 2.8 ×10⁻³ /min; Km [24]: 1200 µM; kcat [24]: 1.3 ×10⁻³ /min; Km [25]: 2000 µM; kcat [25]: 2.4 ×10⁻³ /min
